For orientation: half-life means the time in which the quantity being followed falls by half.

One data set addresses Chymotrypsinogen A (Bos taurus) (UniProt P00766). Kind of data set: The second order inactivation rate constant was expressed as inhibition of chymotrypsin (ChT).Inhibitor concentrations were 360-570 uM. In a few lines: (§1)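 Kitz–Wilson incubation method. Enzyme was preincubated with inhibitor (added in DMSO) in 0.1 M HEPES, 0.5 M NaCl, pH 7.5, at 25 °C. Aliquots were taken over time and diluted into pNA substrate: HLE MeO-Suc-Ala-Ala-Pro-Val-pNA (0.2–0.5 mM), PPE Suc-Ala-Ala-Ala-pNA, ChT and Cat G Suc-Val-Pro-Phe-pNA (0.4–0.5 mM). Release was read at 410 nm. kobs/[I] from ln(v0/vt) vs time. Mean of two determinations. Fast rates measured with equimolar inhibitor and enzyme.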
`COc1oc(=O)c2cc(NC(=O)C(Cc3ccccc3)NC(=O)c3ccc(NC(=O)Nc4ccccc4)cc3)ccc2c1Cl` (centres undefined) yielded a k obs / 1 of 10 M⁻¹ s⁻¹.
The compound `COc1oc(=O)c2cc(NC(=O)[C@H](Cc3ccccc3)NC(=O)c3ccc([N+](=O)[O-])cc3)ccc2c1Cl` came in with a k obs / 1 of 30 M⁻¹ s⁻¹.
On the same count and under the same terms, the same measure for `COc1oc(=O)c2cc(NC(=O)[C@H](Cc3ccccc3)NC(=O)c3cccc(C)c3)ccc2c1Cl`: 64 M⁻¹ s⁻¹; for `COc1oc(=O)c2cc(NC(=O)[C@H](Cc3c[nH]c4ccccc34)NC(=O)OC(C)(C)C)ccc2c1Cl`: 33 M⁻¹ s⁻¹; for `COc1oc(=O)c2cc(NC(=O)C(Cc3ccccc3)NC(=O)c3cccc(NC(=O)Nc4ccccc4)c3)ccc2c1Cl` (centres undefined): 110 M⁻¹ s⁻¹.
Same read-out and setting: the same measure for `COc1oc(=O)c2cc(NC(=O)[C@H](Cc3ccccc3)NC(=O)c3ccc(C)cc3)ccc2c1Cl`: 130 M⁻¹ s⁻¹.

Another data set has the same target. Kind of data set: The second order inactivation rate constant was expressed as inhibition of chymotrypsin (ChT). Inhibitor concentrations were 3.4-70 uM. In a few lines:
as §1
The compound `CCCOc1oc(=O)c2cc(NC(=O)Nc3ccccc3)ccc2c1Cl` registered a k obs / 1 of 5200 M⁻¹ s⁻¹.
Consider `CCCOc1oc(=O)c2cc(NC(=O)[C@H](Cc3ccccc3)NS(=O)(=O)c3ccc(C)cc3)ccc2c1Cl`, for which the k obs / 1 amounted to 6100 M⁻¹ s⁻¹.
The compound `CCCOc1oc(=O)c2cc(N/C(S)=N/Cc3ccccc3)ccc2c1Cl` showed a k obs / 1 of 120 M⁻¹ s⁻¹.
Take `CCCOc1oc(=O)c2cc(N/C(S)=N/c3ccccc3)ccc2c1Cl`: the k obs / 1 turned out to be 240 M⁻¹ s⁻¹.
As for `CCCOc1oc(=O)c2cc(NC(=O)NCC)ccc2c1Cl`, the k obs / 1 is 12000 M⁻¹ s⁻¹.

Another data set addresses T1, Neutrophil elastase (Homo sapiens) (UniProt P08246).
T1 sequence (whole entry): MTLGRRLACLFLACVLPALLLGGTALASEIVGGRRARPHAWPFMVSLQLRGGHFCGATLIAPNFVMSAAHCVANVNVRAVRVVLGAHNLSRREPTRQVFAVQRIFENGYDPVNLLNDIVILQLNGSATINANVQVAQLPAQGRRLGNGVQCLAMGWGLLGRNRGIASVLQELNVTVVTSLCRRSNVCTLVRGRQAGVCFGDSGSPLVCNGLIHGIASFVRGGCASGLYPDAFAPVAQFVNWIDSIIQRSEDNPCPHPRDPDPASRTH
As to the kind of experiment: Inhibition of human leukocyte elastase(HLE) at 0.7-1.7 uM. In a few lines: as §1
Compound `CCCOc1oc(=O)c2cc(NC(=O)Nc3ccccc3)ccc2c1Cl` gave a k obs / 1 of 140000 M⁻¹ s⁻¹.
For the compound `CCCOc1oc(=O)c2cc(NC(=O)[C@H](Cc3ccccc3)NS(=O)(=O)c3ccc(C)cc3)ccc2c1Cl`, the k obs / 1 was determined as 33000 M⁻¹ s⁻¹.
`CCCOc1oc(=O)c2cc(N/C(S)=N/Cc3ccccc3)ccc2c1Cl`: the k obs / 1 was more than 130000 M⁻¹ s⁻¹.
`CCCOc1oc(=O)c2cc(N/C(S)=N/c3ccccc3)ccc2c1Cl` yielded a k obs / 1 of more than 170000 M⁻¹ s⁻¹.
The compound `CCCOc1oc(=O)c2cc(NC(=O)NCC)ccc2c1Cl` showed a k obs / 1 of more than 280000 M⁻¹ s⁻¹.

For another data set, the target named is T1, Neutrophil elastase (Homo sapiens). Kind of data set: The second order inactivation rate constant was expressed as inhibition of human leukocyte elastase (HLE). Inhibitor concentrations were 0.4-4 uM. The method in brief:
as §1
In the case of `COc1oc(=O)c2cc(NC(=O)C(Cc3ccccc3)NC(=O)c3ccc(NC(=O)Nc4ccccc4)cc3)ccc2c1Cl` (centres undefined), the k obs / 1 was 15000 M⁻¹ s⁻¹.
With `COc1oc(=O)c2cc(NC(=O)[C@H](Cc3ccccc3)NC(=O)c3ccc([N+](=O)[O-])cc3)ccc2c1Cl`, the k obs / 1 was 130000 M⁻¹ s⁻¹.
On to `COc1oc(=O)c2cc(NC(=O)[C@H](Cc3ccccc3)NC(=O)c3cccc(C)c3)ccc2c1Cl`, for which the k obs / 1 worked out at 130000 M⁻¹ s⁻¹.
As to `COc1oc(=O)c2cc(NC(=O)[C@H](Cc3c[nH]c4ccccc34)NC(=O)OC(C)(C)C)ccc2c1Cl`, the k obs / 1 worked out at 79000 M⁻¹ s⁻¹.
`COc1oc(=O)c2cc(NC(=O)C(Cc3ccccc3)NC(=O)c3cccc(NC(=O)Nc4ccccc4)c3)ccc2c1Cl` (centres undefined) returned a k obs / 1 of 28000 M⁻¹ s⁻¹.
`COc1oc(=O)c2cc(NC(=O)[C@H](Cc3ccccc3)NC(=O)c3ccc(C)cc3)ccc2c1Cl`: the k obs / 1 is 170000 M⁻¹ s⁻¹.

The target of a further data set is T2, Chymotrypsin-like elastase family member 2A (Sus scrofa) (UniProt P08419).
T2 sequence (whole entry): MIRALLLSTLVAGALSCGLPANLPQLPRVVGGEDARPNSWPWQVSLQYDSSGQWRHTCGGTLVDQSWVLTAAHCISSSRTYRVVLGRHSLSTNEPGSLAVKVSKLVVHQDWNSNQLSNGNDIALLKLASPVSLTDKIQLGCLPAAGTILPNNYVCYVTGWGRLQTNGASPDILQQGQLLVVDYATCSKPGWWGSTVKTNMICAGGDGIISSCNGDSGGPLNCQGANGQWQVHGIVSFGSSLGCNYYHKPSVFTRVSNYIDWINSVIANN
As to the kind of experiment: The second order inactivation rate constant was expressed as inhibition of porcine pancreatic elastase (PPE).Inhibitor concentrations were 2-600 uM. In a few lines:
as §1
In the case of `COc1oc(=O)c2cc(NC(=O)C(Cc3ccccc3)NC(=O)c3ccc(NC(=O)Nc4ccccc4)cc3)ccc2c1Cl` (centres undefined), the k obs / 1 stood at 68 M⁻¹ s⁻¹.
Turning to `COc1oc(=O)c2cc(NC(=O)[C@H](Cc3ccccc3)NC(=O)c3ccc([N+](=O)[O-])cc3)ccc2c1Cl`, the k obs / 1 was 64 M⁻¹ s⁻¹.
`COc1oc(=O)c2cc(NC(=O)[C@H](Cc3ccccc3)NC(=O)c3cccc(C)c3)ccc2c1Cl` registered a k obs / 1 of 1600 M⁻¹ s⁻¹.
Compound `COc1oc(=O)c2cc(NC(=O)[C@H](Cc3c[nH]c4ccccc34)NC(=O)OC(C)(C)C)ccc2c1Cl` had a k obs / 1 of 5800 M⁻¹ s⁻¹.
In turn, `COc1oc(=O)c2cc(NC(=O)C(Cc3ccccc3)NC(=O)c3cccc(NC(=O)Nc4ccccc4)c3)ccc2c1Cl` (centres undefined) registered a k obs / 1 of 54 M⁻¹ s⁻¹.
`COc1oc(=O)c2cc(NC(=O)[C@H](Cc3ccccc3)NC(=O)c3ccc(C)cc3)ccc2c1Cl`: the k obs / 1 was found to be 83 M⁻¹ s⁻¹.

The target in a further data set is T2, Chymotrypsin-like elastase family member 2A (Sus scrofa). Kind of data set: Percent activity regained after 17h of incubation with hydroxylamine (Non-preincubated Pancreatic elastase). In a few lines:
(§2)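 Without preincubation, hydroxylamine was added immediately after inhibition at [I]/PPE 200:1, and activity was read after 17 h. With preincubation, the 1:1 [I]/PPE complex stood 20 h at room temperature in buffer before hydroxylamine was added. Activity read at 1–17 h.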
Compound `COc1oc(=O)c2cc(NC(=O)[C@H](Cc3ccccc3)NC(=O)c3ccc([N+](=O)[O-])cc3)ccc2c1Cl` yielded an Activity regained of 91%.
Turning to `COc1oc(=O)c2cc(NC(=O)[C@H](Cc3ccccc3)NC(=O)c3ccc(C)cc3)ccc2c1Cl`, the Activity regained worked out at 91%.

For a further data set the target is unchanged. As to the kind of experiment: Percent activity regained after 20h of pre-incubation before addition of hydroxylamine (Preincubated Pancreatic elastase). The method in brief:
as §2
Turning to `COc1oc(=O)c2cc(NC(=O)[C@H](Cc3ccccc3)NC(=O)c3ccc([N+](=O)[O-])cc3)ccc2c1Cl`, the Activity regained turned out to be 6%.
`COc1oc(=O)c2cc(NC(=O)[C@H](Cc3ccccc3)NC(=O)c3ccc(C)cc3)ccc2c1Cl` displayed an Activity regained of 14%.

Another data set has the same target. Kind of data set: The second order inactivation rate constant was expressed as inhibition of porcine pancreatic elastase (PPE). Inhibitor concentrations were 34-56 uM. In a few lines: as §1
In the case of `CCCOc1oc(=O)c2cc(NC(=O)Nc3ccccc3)ccc2c1Cl`, the k obs / 1 is 1600 M⁻¹ s⁻¹.
For the compound `CCCOc1oc(=O)c2cc(NC(=O)[C@H](Cc3ccccc3)NS(=O)(=O)c3ccc(C)cc3)ccc2c1Cl`, the k obs / 1 stood at 520 M⁻¹ s⁻¹.
`CCCOc1oc(=O)c2cc(N/C(S)=N/Cc3ccccc3)ccc2c1Cl` had a k obs / 1 of 79 M⁻¹ s⁻¹.
`CCCOc1oc(=O)c2cc(N/C(S)=N/c3ccccc3)ccc2c1Cl` had a k obs / 1 of 59 M⁻¹ s⁻¹.
`CCCOc1oc(=O)c2cc(NC(=O)NCC)ccc2c1Cl` displayed a k obs / 1 of 220 M⁻¹ s⁻¹.

System in a further data set: not listed separately
As to the kind of experiment: Half-life for hydrolysis of compound was determined from kinetic constant. The data set is classed as ADME. In a few lines:
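Spontaneous hydrolysis in 0.1 M HEPES, 0.5 M NaCl, pH 7.5, 10% v/v DMSO final, 25 °C. Inhibitor added from 2.9–5.0 mM DMSO stock. Ring opening followed as absorbance decrease at 385 nm (ε385 = 3300 M⁻¹ cm⁻¹). Half-life from the first-order rate. Two determinations, standard errors ±15% or less.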
Compound `COc1oc(=O)c2cc(NC(=O)[C@H](Cc3ccccc3)NC(=O)c3cccc(C)c3)ccc2c1Cl` came in with a half-life of more than 48 h.
`COc1oc(=O)c2cc(NC(=O)[C@H](Cc3ccccc3)NC(=O)c3ccc(C)cc3)ccc2c1Cl` gave a half-life of more than 48 h.

Values taken from ChEMBL document CHEMBL1128722, “Mechanism-based isocoumarin inhibitors for human leukocyte elastase. Effect of the 7-amino substituent and 3-alkoxy group in 3-alkoxy-7-amino-4-chloroisocoumarins on inhibitory potency” (J Med Chem, 1995).
